Reference: PMC4715766 (ACS Chemical Biology, 2015)

Columns and labels:
DYNC1H1 = DYNC1H1 (Homo sapiens, UniProt Q14204); test: DYNC1H1 ATPase assay; format: biochemical
Method in brief: (§1)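 Purified N-terminally SBP- and SNAP-tagged full-length human heavy chains; hydrolysis of γ-32P ATP measured at 37 °C under conditions kept linear from enzyme reaction curves. Single-dose screens used 50 μM in both assays (about 25 nM γ-32P ATP, duplicates), or 50 μM for DYNC1H1 and 15 μM for DYNC2H1 (two experiments). IC50 calculated from dose-response curves run in triplicate.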

Hh signaling = Hh signaling assay; format: cell-based, murine; settings: ShhN-conditioned medium and compound for 30 h
DYNC2H1 = DYNC2H1 (Homo sapiens, UniProt Q8NCM8); test: DYNC2H1 ATPase assay; format: biochemical
Method in brief: as §1

[1] = tested on: NIH-3T3 cell-derived line; test: Ciliogenesis assay; format: cell-based, murine; settings: 30 μM; 24 h
Method in brief: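 NIH-3T3-derived cells were exposed to the test compound at 30 μM for 24 h, then fixed and immunostained for ARL13B. Primary cilium length was taken as the mean number of ARL13B-positive pixels per cell over at least 6 fields of view, about 800 cells per condition, reported ± s.e.m.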

IMCD3 cells = test: Real-time imaging of mNeonGreen-IFT88 movement; format: cell-based, murine; settings: 15 μM
Method in brief: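 Live IMCD3 cells expressing mNeonGreen-IFT88 were given 15 μM test compound or DMSO for 3 min and imaged in real time. Foci were tracked and classed as anterograde, retrograde or immobile, and their mean velocity and frequency were quantified from at least seven cilia across three independent experiments (± s.e.m.; P < 0.05 or 0.01).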

Sequence of DYNC2H1 (Q8NCM8 whole entry): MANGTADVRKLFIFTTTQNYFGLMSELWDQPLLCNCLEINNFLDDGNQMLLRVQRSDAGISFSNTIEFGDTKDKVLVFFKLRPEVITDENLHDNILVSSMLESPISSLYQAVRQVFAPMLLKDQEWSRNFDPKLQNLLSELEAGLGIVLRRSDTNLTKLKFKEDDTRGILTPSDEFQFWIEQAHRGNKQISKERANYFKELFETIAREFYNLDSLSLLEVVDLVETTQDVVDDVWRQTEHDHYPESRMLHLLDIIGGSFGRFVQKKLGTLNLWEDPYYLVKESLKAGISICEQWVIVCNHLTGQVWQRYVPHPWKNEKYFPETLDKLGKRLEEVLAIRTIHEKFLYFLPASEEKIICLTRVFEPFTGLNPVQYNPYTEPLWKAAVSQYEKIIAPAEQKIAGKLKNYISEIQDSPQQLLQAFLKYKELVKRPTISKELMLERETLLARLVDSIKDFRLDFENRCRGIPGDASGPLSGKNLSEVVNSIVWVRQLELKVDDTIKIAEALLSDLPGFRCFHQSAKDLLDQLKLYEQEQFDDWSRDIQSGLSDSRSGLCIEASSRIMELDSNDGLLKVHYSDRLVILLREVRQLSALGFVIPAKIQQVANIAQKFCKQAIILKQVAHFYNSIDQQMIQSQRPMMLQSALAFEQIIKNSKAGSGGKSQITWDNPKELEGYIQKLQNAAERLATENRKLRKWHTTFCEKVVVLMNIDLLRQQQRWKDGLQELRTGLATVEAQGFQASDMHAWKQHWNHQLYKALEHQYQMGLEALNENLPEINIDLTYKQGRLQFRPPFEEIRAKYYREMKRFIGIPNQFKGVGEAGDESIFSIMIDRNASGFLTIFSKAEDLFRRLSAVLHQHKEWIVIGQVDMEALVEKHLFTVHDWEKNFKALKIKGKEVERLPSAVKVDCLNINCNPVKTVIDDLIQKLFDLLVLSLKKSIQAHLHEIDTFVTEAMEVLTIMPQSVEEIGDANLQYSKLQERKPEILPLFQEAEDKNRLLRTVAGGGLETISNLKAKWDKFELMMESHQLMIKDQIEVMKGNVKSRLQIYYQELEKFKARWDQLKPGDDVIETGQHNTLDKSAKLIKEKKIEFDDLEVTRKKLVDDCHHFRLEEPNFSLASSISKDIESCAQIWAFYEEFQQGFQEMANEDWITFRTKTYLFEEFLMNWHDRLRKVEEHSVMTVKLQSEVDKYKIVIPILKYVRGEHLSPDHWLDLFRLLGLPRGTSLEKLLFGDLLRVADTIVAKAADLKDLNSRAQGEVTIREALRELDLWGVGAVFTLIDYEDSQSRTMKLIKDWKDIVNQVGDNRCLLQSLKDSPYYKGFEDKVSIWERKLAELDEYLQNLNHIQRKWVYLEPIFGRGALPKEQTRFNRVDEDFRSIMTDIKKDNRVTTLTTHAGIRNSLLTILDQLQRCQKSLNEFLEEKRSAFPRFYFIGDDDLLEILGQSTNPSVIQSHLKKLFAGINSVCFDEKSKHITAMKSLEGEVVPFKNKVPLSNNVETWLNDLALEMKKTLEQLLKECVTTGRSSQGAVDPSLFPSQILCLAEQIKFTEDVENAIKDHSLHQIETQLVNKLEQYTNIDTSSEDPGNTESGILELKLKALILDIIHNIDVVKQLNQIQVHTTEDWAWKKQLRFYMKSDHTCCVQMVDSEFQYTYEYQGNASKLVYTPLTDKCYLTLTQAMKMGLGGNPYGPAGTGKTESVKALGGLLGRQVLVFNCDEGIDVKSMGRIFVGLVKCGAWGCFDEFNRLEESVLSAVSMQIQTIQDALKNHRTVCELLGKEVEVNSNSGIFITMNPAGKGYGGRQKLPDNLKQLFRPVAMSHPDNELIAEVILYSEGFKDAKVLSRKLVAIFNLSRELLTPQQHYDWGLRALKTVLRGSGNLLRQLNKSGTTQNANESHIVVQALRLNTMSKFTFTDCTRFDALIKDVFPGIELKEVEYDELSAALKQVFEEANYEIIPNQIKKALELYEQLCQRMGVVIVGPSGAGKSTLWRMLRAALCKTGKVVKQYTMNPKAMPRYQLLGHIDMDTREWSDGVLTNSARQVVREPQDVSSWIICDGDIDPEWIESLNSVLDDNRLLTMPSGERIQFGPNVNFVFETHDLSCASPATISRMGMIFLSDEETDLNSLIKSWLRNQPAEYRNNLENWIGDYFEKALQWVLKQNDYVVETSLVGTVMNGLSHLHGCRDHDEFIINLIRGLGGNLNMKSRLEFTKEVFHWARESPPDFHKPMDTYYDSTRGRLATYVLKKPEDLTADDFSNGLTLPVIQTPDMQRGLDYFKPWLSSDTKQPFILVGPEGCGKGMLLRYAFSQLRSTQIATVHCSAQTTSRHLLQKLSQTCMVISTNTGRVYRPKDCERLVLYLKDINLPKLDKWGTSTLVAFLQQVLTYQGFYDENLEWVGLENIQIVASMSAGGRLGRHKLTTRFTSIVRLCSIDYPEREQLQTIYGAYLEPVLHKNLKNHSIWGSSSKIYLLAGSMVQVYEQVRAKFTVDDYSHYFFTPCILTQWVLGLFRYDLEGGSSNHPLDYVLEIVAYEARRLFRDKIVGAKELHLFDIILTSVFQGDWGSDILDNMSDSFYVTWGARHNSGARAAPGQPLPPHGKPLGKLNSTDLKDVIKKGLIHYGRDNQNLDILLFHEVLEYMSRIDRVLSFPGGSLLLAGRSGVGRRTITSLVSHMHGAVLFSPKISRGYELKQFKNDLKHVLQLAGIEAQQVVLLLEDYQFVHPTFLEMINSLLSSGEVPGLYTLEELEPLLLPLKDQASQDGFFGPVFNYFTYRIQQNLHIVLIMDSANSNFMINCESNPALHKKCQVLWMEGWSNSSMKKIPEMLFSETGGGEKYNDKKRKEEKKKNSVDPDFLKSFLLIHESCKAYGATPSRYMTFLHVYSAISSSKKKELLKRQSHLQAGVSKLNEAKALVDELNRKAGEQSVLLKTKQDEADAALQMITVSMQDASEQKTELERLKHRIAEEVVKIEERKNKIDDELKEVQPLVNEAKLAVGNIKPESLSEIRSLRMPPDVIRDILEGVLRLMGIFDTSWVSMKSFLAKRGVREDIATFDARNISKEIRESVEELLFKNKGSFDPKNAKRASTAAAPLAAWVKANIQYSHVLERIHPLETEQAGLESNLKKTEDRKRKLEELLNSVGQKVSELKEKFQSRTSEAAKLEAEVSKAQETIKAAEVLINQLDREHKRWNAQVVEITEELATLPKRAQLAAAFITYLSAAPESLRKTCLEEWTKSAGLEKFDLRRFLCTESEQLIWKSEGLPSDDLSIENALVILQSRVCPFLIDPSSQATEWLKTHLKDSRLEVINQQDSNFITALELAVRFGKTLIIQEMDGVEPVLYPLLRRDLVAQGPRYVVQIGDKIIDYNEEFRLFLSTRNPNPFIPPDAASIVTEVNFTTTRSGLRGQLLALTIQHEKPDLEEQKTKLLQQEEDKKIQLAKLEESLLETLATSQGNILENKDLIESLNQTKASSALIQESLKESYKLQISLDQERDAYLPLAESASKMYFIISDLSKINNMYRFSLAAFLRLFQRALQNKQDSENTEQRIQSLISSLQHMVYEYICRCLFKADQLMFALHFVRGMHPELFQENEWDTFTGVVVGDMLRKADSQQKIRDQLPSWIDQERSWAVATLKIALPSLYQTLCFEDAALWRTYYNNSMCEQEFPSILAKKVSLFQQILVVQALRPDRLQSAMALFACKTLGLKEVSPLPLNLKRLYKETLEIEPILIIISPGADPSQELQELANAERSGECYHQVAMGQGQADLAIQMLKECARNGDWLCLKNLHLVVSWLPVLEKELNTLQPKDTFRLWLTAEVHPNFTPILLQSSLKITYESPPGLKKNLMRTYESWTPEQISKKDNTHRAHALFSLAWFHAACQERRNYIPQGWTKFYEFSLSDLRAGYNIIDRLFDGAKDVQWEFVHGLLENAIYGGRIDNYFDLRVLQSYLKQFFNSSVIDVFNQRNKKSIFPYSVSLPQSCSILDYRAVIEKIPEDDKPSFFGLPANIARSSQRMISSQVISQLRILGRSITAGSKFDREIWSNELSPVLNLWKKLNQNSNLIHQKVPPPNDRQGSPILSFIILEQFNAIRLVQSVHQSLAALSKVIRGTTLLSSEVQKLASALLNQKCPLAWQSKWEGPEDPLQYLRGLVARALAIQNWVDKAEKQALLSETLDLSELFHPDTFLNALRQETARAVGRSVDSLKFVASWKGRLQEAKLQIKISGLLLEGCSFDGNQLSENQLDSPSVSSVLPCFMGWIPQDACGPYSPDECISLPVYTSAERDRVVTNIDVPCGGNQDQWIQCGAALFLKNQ

In the case of CC(C)Oc1ccc2c(c1)NC(=C(C#N)C(=O)c1ccc(Cl)cc1Cl)NC2=O [analog 18], the IC50 (DYNC1H1) is reported as 130 µM, the “inhibition of Hh signaling” value (Hh signaling) is reported as “Dose-dependent inhibition of Hh signaling” and the IC50 (DYNC2H1) is reported as 21 µM. The “inhibition of ciliogenesis / primary cilium length” value [1] was “Inhibition of ciliogenesis”.
Cc1ccc(COc2ccc3c(c2)NC(=C(C#N)C(=O)c2ccc(Cl)cc2Cl)NC3=O)cc1 [analog 37] was tested, and the “time to disruption of ciliary transport” value (IMCD3 cells) was ≤ 3 min.
